The values below come from paper PMC7141409 (Journal of biomolecular NMR, 2019).

Series [1] deals with ^15N-OsIAA11^72−125 (W104-P105 peptide bond). The series can be described thus: Nzz-exchange: catalyzed cis-trans exchange of W104-P105. It is filed as biochemical, rice. An outline of the steps:
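15N-labeled OsIAA11 72–125 substrate (800μM) with 16μM enzyme (LRT2 mutant or homolog) in NMR buffer (50mM KCl, 20mM KPO4, 3mM TCEP, 5mM NaN3, 0.1% protease inhibitor cocktail, pH=6.67). Protein concentrations were set by A280 using theoretical extinction coefficients. Nzz-exchange spectra were processed to give the observed cis-trans exchange rate (kexobs) of the W104-P105 bond with uncertainties.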

The conditions of series [2]: chymotrypsin-based two-step assay; cited from earlier work.

With “hCypA: human cyclophilin A [reference compound]”, the “Nzz exchange crosspeaks / activity” value in series [1] (16μM enzyme, 800μM OsIAA11^72–125) is recorded as “clear exchange crosspeaks”. This substance also displayed a Nzz-measured kexobs in series [1] (1H-15N Nzz exchange, 16μM enzyme, 800μM OsIAA11^72–125, NMR buffer pH=6.67) of 0.69 ± 0.04 s⁻¹. Further, in series [1] (Nzz, % of WT LRT2 activity), the “Activity relative to WT LRT2 on OsIAA11” value is listed as 110%.
With hCypA W121A: hCypA W121A mutant, the “Catalytic activity on W-P substrate” value in series [2] is listed as “negligible catalytic activity”.
